# Bioassay records from PubChem BioAssay.
# Only a selection was taken, and hits are over-represented in it overall.
# CHOP inhibitor = inhibitors of CHOP induction in ER stress response | CHO-K1 CHOP-promoter luciferase, tunicamycin-induced, 15-18 h | inhibition, % at 10 µM | actives 3.8% (n = 220,000) | AID 2732;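 active = compounds that reduced the stress-induced luciferase reporter signal by more than about 70% of percent inhibition, limit read from the data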
# CHOP UPR activ = activators of apoptotic arm of unfolded protein response (CHOP); CHO-CHOP luciferase reporter, UPR activation, luminescence; percent of tunicamycin response over DMSO baseline; activation, % at 10 µM; actives 0.34% (n = 330,000); AID 449763;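 active = at 10 µM dose, activation of 40% or more, normalized to positive control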
#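 Evaluation: % reporter activation, DMSO baseline versus tunicamycin full activation; System: CHO-CHOP luciferase reporter cell line; Input: 500 cells/well; Incubation: 6 h compound treatment, 37 °C; Measured by: Steady-Glo luciferase luminescence; Dosing: one dose, 10 µM in 0.5% DMSO; Buffer or medium: F12 medium, 10% FBS; Benchmarks: positive tunicamycin 10 µg/mL, negative DMSO alone.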
# UPR XBP1 act = activators of adaptive arm of unfolded protein response (XBP1). CHO-XBP1 luciferase reporter, IRE1-XBP1 UPR activation, luminescence; percent of tunicamycin response, DMSO as zero. activation, % at 20 µM. actives 0.33% (n = 330,000). AID 463104;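 active = versus positive control, 20 µM dose yields 30% or more activation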
#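 Material: CHO-XBP1 cells stably carrying IRE1-XBP1-driven luciferase reporter / Amount: 1000 cells per well / Compound: 20 µM, 1% DMSO / Times: 6 h treatment, 37 °C / Detection: luciferase luminescence / Measure: % activation of reporter signal versus tunicamycin and DMSO controls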
# 697 NFkB inh = lowers PMA/ionomycin-induced NF-kB signal in 697 B cells; actives 0.33% (n = 330,000); inhibition, % at 4 µM; 697 B-cell NF-kB luciferase reporter, 16 h; in the data active = inhibition above about 35%
# Jurkat NFkB inh = lowers PMA/ionomycin-induced NF-kB signal in Jurkat cells; PMA/ionomycin-induced NF-kB luciferase reporter, luminescence; inhibition, % at 4 µM; actives 0.53% (n = 330,000); AID 435003; in the data active = inhibition above about 50%
# Jurkat NFkB conf = lowers PMA/ionomycin-induced NF-kB signal in Jurkat cells; shares compounds with Jurkat NFkB inh; Jurkat NF-kB luciferase, 16 h; inhibition, % at 4 µM; actives 27% (n = 2,700);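 active = inhibition reaching about 45% at 4 µM in either replicate, limit read from the data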
# A number is an active result; - = inactive; . = not tested or not shown.
SMILES,CHOP inhibitor,CHOP UPR activ,UPR XBP1 act,697 NFkB inh,Jurkat NFkB inh,Jurkat NFkB conf
COc1cc(C(=O)Nc2ccc3c(c2)Cc2ccccc2-3)cc(OC)c1OC,-,-,-,-,54,-
O=C(c1cc(-c2ccncc2)nc2c(Cl)cccc12)N1CCN(c2ccccc2F)CC1,.,-,-,-,60,-
CCOc1cc(/C=C2\C(=O)ON=C2c2ccccc2)ccc1OC,.,-,-,-,-,.
Fc1ccccc1-c1nc(-c2ccc(-c3nn[nH]n3)cc2)no1,.,-,-,-,-,.
COc1ccc(C(=O)c2ccc(N(C)C)cc2)c(OC)c1,.,-,-,-,68,47
CCCC1=C(C(=O)OCC)C(/C=C/c2ccccc2)n2ncnc2N1 (configuration not stated),-,-,-,-,53,-
Cc1c(CN2CCN(CC(C)C)C(CCO)C2)[nH]c2ccc(Cl)cc12 (configuration not stated),.,-,-,-,-,.
NC(N)=NN=C1CCCCCCCCCCC1,-,-,-,-,69,-
O=C(Nc1ccc(S(=O)(=O)N2CCCC2)cc1)c1ccc(CN2CCc3ccccc3C2)cc1,70,-,-,-,75,75
Clc1ccc(Cn2ncc3c(NCc4ccccc4)ncnc32)cc1,-,-,-,-,56,-
COc1ccc(NS(=O)(=O)c2cc(-c3cnc(C4CC4)o3)ccc2C)cc1,.,-,-,-,59,49
COc1ccc(CCNC(=O)CCS(=O)(=O)c2ccc3c(c2)NC(=O)C(C)S3)cc1OC (configuration not stated),.,-,-,-,-,.
CCOC(=O)c1ccccc1NC(=O)Cn1c(-c2nonc2N)nc2ccccc21,.,-,-,-,82,61
COc1ccccc1NC(=O)c1oc2ccccc2c1NC(=O)c1cc(OC)c(OC)c(OC)c1,.,-,-,-,64,-
C#Cc1ccc([C@@H]2C=C(C(=O)N3CCN(Cc4ccccc4)CC3)O[C@H](OCCCCO)C2)cc1,-,-,-,-,80,-
CS(=O)(=O)Nc1ccc(C(=O)Nc2ccccc2Cl)cc1,-,-,-,-,-,.
COc1ccc2nc(C)cc(Nc3ccc(N4CCN(C)CC4)cc3)c2c1,.,-,-,-,74,-
CC(C)N(C(=S)Nc1ccc(S(=O)(=O)N2CCOCC2)cc1)c1ccccc1,.,-,-,-,-,.
O=C(c1cccc(N2CCCC2=O)c1)N1CCN(c2ccc(F)cc2)CC1,.,-,-,-,-,.
COc1cccc(OC)c1C(=O)NC(C)C12CC3CC(CC(C3)C1)C2 (configuration not stated),-,-,-,-,-,.
CCCCCCCCn1c2c(c(=N)c3ccccc31)CCC2,77,-,-,-,99,69
CCc1cc(=O)oc2cc(C)cc(OCC(=O)N[C@@H](CSCc3ccccc3)C(=O)O)c12,.,-,-,-,-,.
COCCCN1C(=O)c2[nH]nc(-c3ccccc3O)c2C1c1cccc(Cl)c1 (configuration not stated),.,-,-,-,-,.
COc1cc(C(=O)Nc2ccc3c(c2)CCN3C(C)=O)cc(OC)c1OC,-,-,-,-,68,-
O=C1C(=Cc2cccs2)C(=O)c2ccccc21,-,-,-,-,-,.
SMILES,CHOP inhibitor,CHOP UPR activ,UPR XBP1 act,697 NFkB inh,Jurkat NFkB inh,Jurkat NFkB conf
CC(C)(C)CN1CCC(Oc2cccc(C(=O)N3CCC[C@H]3CO)c2)CC1,.,-,-,-,-,.
Cc1ccc(S(=O)(=O)N(CCC(=O)N2CCOCC2)c2ccccc2)cc1,.,-,-,-,-,.
O=C(Nc1ccc(Cc2ccncc2)cc1)c1ccc(S(=O)(=O)N2CCCC2)cc1,-,-,-,-,50,47
COc1ccc(NC(=O)C(=O)NCC2CCCN2S(=O)(=O)c2cccs2)cc1 (configuration not stated),.,-,-,-,65,54
CCOC(=O)c1cc(CC)sc1NC(=O)c1cccc(N2C(=O)CCC2=O)c1,-,-,-,-,57,-
CC(=O)c1ccc(NC(=O)CCCN2C(=O)/C(=C/C(C)=C/c3ccccc3)SC2=S)cc1,-,-,-,-,-,.
CCOC(=O)C1CCN(Cc2cc(=O)oc3c(C)c(C)ccc23)CC1,.,-,-,-,-,.
